# From ChEMBL document CHEMBL4145607, “Tamarixetin Exhibits Anti-inflammatory Activity and Prevents Bacterial Sepsis by Increasing IL-10 Production” (J Nat Prod, 2018)
# Activity calls are given as the source filed them. No cut-off for these calls is given here.
# Columns and labels:
# [1] = target: Mitogen-activated protein kinase 8 (Homo sapiens) (UniProt P45983); assay: Binding affinity to human C-terminal His6-tagged JNK1alpha1 (1 to 364 residues) expressed in Escherichia coli by tryptophan fluorescence quenching assay
# Chain of Mitogen-activated protein kinase 8 (Homo sapiens) (P45983 whole entry, the tested form may be a part): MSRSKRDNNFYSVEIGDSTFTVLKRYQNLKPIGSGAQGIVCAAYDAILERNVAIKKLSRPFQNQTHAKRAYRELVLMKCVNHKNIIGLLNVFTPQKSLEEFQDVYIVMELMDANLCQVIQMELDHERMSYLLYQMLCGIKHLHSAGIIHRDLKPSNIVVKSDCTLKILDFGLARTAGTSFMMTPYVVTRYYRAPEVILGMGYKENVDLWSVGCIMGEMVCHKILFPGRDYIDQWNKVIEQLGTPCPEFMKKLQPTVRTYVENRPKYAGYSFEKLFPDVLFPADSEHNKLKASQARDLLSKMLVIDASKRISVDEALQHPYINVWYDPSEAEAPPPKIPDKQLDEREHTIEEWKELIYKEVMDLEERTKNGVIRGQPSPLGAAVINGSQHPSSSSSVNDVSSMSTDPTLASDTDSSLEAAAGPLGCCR
# How it was run: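 C-terminally His6-tagged human JNK1 (10 μM) was titrated with compound (0–100 μM; final protein:inhibitor 1:10) in 50 mM sodium phosphate, 100 mM NaCl, pH 8.0, at 25 °C. Tryptophan emission was recorded at 290–600 nm with excitation at 290 nm.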
# Mus musculus [2] = assay: Antiinflammatory activity in Balb/c mouse model of LPS-induced endotoxemia assessed as increase in IL10 producing monocyte/macrophage in splenocyte at 1 mg/kg, ip pretreated for 1 hr followed by LPS-challenge measured after 12 hrs by flow cytometric analysis; format: functional, organism-based
# Mus musculus [3] = assay: Antiseptic activity in Balb/c mouse model of Escherichia coli K1 infection-induced sepsis assessed as increase in survival rate at 1 mg/kg, ip pretreated for 1 hr followed by Escherichia coli K1 infection measured up to 20 hrs relative to control; format: functional
# Mus musculus [4] = assay: Antiseptic activity in Balb/c mouse model of Escherichia coli K1 infection-induced sepsis assessed as reduction in serum ALT level at 1 mg/kg, ip pretreated for 1 hr followed by Escherichia coli K1 infection measured after 2 hrs by ELISA; format: functional, organism-based
# [5] = target: T1, Toll-like receptor 4 (Mus musculus) (UniProt Q9QUK6); assay: Inhibition of LPS-induced TLR4 activation in C57BL/6 mouse BMDC assessed as reduction in COX2 expression at 25 uM pretreated for 30 mins followed by LPS-challenge measured after 15 to 90 mins by Western blot analysis; format: cell-based
# T1 sequence (whole entry): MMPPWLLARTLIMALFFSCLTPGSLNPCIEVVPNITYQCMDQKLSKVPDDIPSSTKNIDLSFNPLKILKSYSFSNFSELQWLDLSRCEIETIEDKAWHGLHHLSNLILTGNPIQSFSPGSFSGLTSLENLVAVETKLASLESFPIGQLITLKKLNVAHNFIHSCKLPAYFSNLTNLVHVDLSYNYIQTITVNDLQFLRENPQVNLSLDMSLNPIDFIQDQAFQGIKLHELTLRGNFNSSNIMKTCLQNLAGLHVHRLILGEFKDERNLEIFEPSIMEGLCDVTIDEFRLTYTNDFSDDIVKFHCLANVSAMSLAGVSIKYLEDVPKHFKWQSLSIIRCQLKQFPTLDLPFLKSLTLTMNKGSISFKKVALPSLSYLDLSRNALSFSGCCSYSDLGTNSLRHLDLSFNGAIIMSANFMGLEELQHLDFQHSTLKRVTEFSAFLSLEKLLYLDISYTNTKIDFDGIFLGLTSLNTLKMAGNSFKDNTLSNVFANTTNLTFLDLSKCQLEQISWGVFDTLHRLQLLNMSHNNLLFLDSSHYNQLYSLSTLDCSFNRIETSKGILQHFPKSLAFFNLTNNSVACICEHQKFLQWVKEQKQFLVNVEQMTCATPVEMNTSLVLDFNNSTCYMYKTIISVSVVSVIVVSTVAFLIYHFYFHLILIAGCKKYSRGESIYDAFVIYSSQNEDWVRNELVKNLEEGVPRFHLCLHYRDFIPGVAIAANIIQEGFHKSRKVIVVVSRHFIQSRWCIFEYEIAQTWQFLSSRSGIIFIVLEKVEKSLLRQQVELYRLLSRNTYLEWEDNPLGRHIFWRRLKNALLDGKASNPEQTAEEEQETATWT
# How it was run: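 BMDCs were pretreated 30 min with 25 μM compound, then stimulated with LPS 50 ng·mL−1 for the indicated times. Lysates (25 μg protein) were run on 10% SDS-PAGE and immunoblotted for phospho/total ERK, JNK, p38 and Akt, plus COX-2, IκBα and α-tubulin, with ECL detection. Representative of three experiments.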
# Mus musculus [6] = assay: Antiinflammatory activity in Balb/c mouse model of LPS-induced endotoxemia assessed as reduction in IL6 level in lungs at 1 mg/kg, ip pretreated for 1 hr followed by LPS-challenge measured after 12 hrs by ELISA; format: functional, organism-based
# How it was run: (§1)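 BALB/c mice got 1 mg·kg−1 i.p. 1 h before i.p. LPS 10 mg·kg−1. After 12 h, TNF-α and IL-6 in lung lysates were measured by sandwich ELISA. Means ± SEM.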
# Mus musculus [7] = assay: Antiseptic activity in Balb/c mouse model of Escherichia coli K1 infection-induced sepsis assessed as reduction in serum TNFalpha level at 1 mg/kg, ip pretreated for 1 hr followed by Escherichia coli K1 infection measured after 2 hrs by ELISA; format: functional, organism-based
# How it was run: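 BALB/c mice received 1 mg·kg−1 i.p. 1 h before i.p. E. coli K1 RS218, 1 × 10^6 CFU per mouse. Serum was collected at 2 h, and TNF-α, IL-6 and IL-10 were quantified by sandwich ELISA. Means ± SEM.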
# Mus musculus [8] = assay: Antiinflammatory activity in Balb/c mouse model of LPS-induced endotoxemia assessed as reduction in serum blood urea nitrogen level at 1 mg/kg, ip pretreated for 1 hr followed by LPS-challenge measured after 12 hrs by ELISA; format: functional, organism-based
# How it was run: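 In BALB/c mice, 1 mg·kg−1 i.p. was given 1 h before LPS 10 mg·kg−1 i.p. After 12 h, serum AST, ALT and BUN were measured by ELISA. Means ± SEM.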
# Mus musculus [9] = assay: Antiinflammatory activity in Balb/c mouse model of LPS-induced endotoxemia assessed as increase in survival rate at 1 mg/kg, ip pretreated for 1 hr followed by LPS-challenge measured over 72 hrs relative to control; format: functional
# How it was run: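 Female-unspecified BALB/c mice given compound i.p. 1 h before i.p. LPS (20 mg·kg−1); survival followed over 72 h.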
# BMDC = assay: Inhibition of Escherichia coli K1 infection-induced immune response in C57BL/6 mouse BMDC assessed as reduction in TNFalpha secretion at 25 uM pretreated for 60 to 120 mins followed by Escherichia coli K1 infection for 6 hrs by ELISA; format: functional, cell-based
# How it was run: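 BMDCs from C57BL/6 mice were given 25 μM compound and E. coli K1, […]. Timing was: compound 30 min before a 6 h infection; cotreatment for 6 h; or compound for 30–120 min with 6 h infection. Supernatant cytokines (TNF-α, IL-6, IL-10, IL-12p70) were measured by ELISA. At least three experiments in triplicate.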
# Mus musculus [10] = assay: Antiinflammatory activity in Balb/c mouse model of LPS-induced endotoxemia assessed as reduction in TNFalpha level in lungs at 1 mg/kg, ip pretreated for 1 hr followed by LPS-challenge measured after 12 hrs by ELISA; format: functional, organism-based; how it was run: as §1
# Mus musculus [11] = assay: Antiinflammatory activity in Balb/c mouse model of LPS-induced endotoxemia assessed as reduction in serum TNFalpha level at 1 mg/kg, ip pretreated for 1 hr followed by LPS-challenge measured after 2 hrs by ELISA; format: functional, organism-based
# How it was run: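 BALB/c mice were dosed with 1 mg·kg−1 i.p. 1 h before LPS 10 mg·kg−1 i.p. Serum was taken 2 h later, and TNF-α, IL-6 and IL-10 were measured by sandwich ELISA. Means ± SEM.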
smiles,measurement,setting,value
COc1ccc(-c2oc3cc(O)cc(O)c3c(=O)c2O)cc1O [TAMARIXETIN],K,[1],4.9 ×10⁵ /M
same,Activity,Mus musculus [2],Active
same,Activity,Mus musculus [3],60%
same,Activity,Mus musculus [4],Active
same,inhibition,[5],Active
same,Activity,Mus musculus [6],Active
same,Activity,Mus musculus [7],Active
same,Activity,Mus musculus [8],Active
same,Activity,Mus musculus [9],80%
same,inhibition,BMDC,inactive
same,Activity,Mus musculus [10],Active
same,Activity,Mus musculus [11],Active
